According to ChEMBL document CHEMBL1130234 (J Med Chem, 1997):
pIC50: −log10 of the molar value.

Legend:
HaCaT [1] = experiment: Antiproliferative (inhibition of cell growth) activity against HaCaT cells (human keratinocyte line); type: functional, cell-based
Outline: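 HaCaT human keratinocytes treated for 48 h. Proliferation assessed by directly counting dispersed cells under a phase-contrast microscope; N = 3, significance versus control at P < 0.01.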

[2] = Partition coefficient (logP); type: physicochemical; conditions: octanol/water
[3] = Antioxidant potential was assessed from reducing activity against 2,2,di-phenyl-1-picrylhydrazyl.
[4] = biological target: T1, Arachidonate 5-lipoxygenase (Bos taurus, UniProt Q9BEG3); experiment: 5-LO inhibitory activity was determined by inhibition of LTB4 biosynthesis in bovine polymorphonuclear leukocytes (PMNL); type: functional, cell-based
T1 sequence (Q9BEG3 whole entry): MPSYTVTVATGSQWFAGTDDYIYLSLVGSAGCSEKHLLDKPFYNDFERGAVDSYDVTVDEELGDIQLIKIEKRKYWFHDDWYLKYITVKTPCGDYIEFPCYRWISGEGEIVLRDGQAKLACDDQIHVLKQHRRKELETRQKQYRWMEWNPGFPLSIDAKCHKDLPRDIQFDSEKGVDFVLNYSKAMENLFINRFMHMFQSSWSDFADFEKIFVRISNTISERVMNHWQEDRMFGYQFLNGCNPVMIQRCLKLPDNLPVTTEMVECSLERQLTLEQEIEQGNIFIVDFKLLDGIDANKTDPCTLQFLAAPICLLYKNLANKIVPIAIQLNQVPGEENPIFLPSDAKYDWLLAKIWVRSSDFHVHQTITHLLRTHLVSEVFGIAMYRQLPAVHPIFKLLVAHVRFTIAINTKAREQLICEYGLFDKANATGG
Outline: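 LTB4 biosynthesis measured in bovine polymorphonuclear leukocytes, with NDGA as the standard inhibitor; N = 3 or more, significance versus control at P < 0.01.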

HaCaT [5] = experiment: Cytotoxic activity (2 uM) was measured by the amount of LDH (mU) release in HaCaT cells.; type: functional, Homo sapiens
Outline: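 HaCaT cells exposed to test compound at 2 μM; LDH activity (mU) released into the culture medium measured and compared with vehicle control; N = 3.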

| SMILES | pIC50 (HaCaT [1]) | logP [2] | kDPPH [3] [M⁻¹ s⁻¹] | pIC50 [4] | LDH (HaCaT [5]) [mU] |
| --- | --- | --- | --- | --- | --- |
| O=C1c2c(O)cccc2C(C(=O)c2ccccc2)c2cccc(O)c21 | < 5.30 | 3.81 |  |  |  |
| Nc1cccc2c1Cc1ccccc1C2=O | < 5.30 | 2.46 | 15.3 | 4.70 |  |
| O=C1C=CC(=O)c2c(O)ccc(O)c21 [NAPHTHAZALIN] | 6.15 | 3.7 | 41.5 |  | 247 |
| c1ccc2cc3ccccc3cc2c1 | < 5.30 |  |  | < 4.52 | 131 |
| COc1cccc2c1Cc1c(O)cccc1C2=O | < 5.30 | 2.6 | < 2 |  | 141 |
| O=C1C=CC(=O)c2c(O)cccc21 [JUGLONE] | 6.10 |  | 6.6 | 4.77 | 384 |
| O=C1c2c(Cl)cccc2Cc2cccc(Cl)c21 | < 5.30 | 3.51 | < 2 | 5.40 |  |
| O=C1c2ccccc2Cc2cccc(O)c21 | < 5.30 | 3.99 | 9.6 | 4.89 | 170 |
| O=CC1c2cccc(O)c2C(=O)c2c(O)cccc21 | 5.72 | 2.79 | < 2 |  | 124 |
| CC(=O)Oc1cccc2c1C(=O)c1c(O)cccc1C2 | 6.10 | 3.25 | 16.1 | 5.22 | 243 |
| CCCCc1ccc2c(c1O)C(=O)c1c(O)cccc1C2 | < 5.30 | 5.89 | 6.5 | < 4.52 |  |
| CCSC1c2cccc(O)c2C(=O)c2c(O)cccc21 |  | 2.97 | > 100 | < 4.52 |  |
| Cc1cc(O)c2c(=O)c3c(O)cc(O)c4c5c(O)cc(O)c6c(=O)c7c(O)cc(C)c8c1c2c(c34)c(c78)c65 [HYPERICIN] | 5.77 | 5.02 | 3.66 | < 4.52 | 159 |
| O=C1c2c(O)cccc2Cc2cccc(O)c21 [ANTHRALIN] |  |  | 24.2 |  | 294 |
| O=C1c2c(O)cccc2C(Br)c2cccc(O)c21 | < 5.30 | 3.94 | 12.7 | < 4.52 |  |
| O=C1c2cccc(O)c2Cc2cccc(O)c21 | 5.37 | 3.51 | 13.5 |  | 191 |
| CC(C)=CCc1c(C)cc(O)c2c1Cc1c(CC=C(C)C)c(O)cc(O)c1C2=O | < 5.30 | 6.56 | 8.2 | 4.60 |  |
| O=C1c2ccccc2Cc2ccccc21 [ANTHRONE] | < 5.30 | 3.46 | < 2 | 5.70 | 165 |
| CCCCC(=O)C1c2cccc(O)c2C(=O)c2c(O)cccc21 | 5.36 | 4.12 | 7 | < 4.52 | 214 |

| SMILES | pIC50 (HaCaT [1]) | logP [2] | kDPPH [3] [M⁻¹ s⁻¹] | pIC50 [4] | LDH (HaCaT [5]) [mU] |
| --- | --- | --- | --- | --- | --- |
| O=C1c2c(O)cccc2C(Cc2ccccc2)c2cccc(O)c21 | < 5.30 | 4.5 | < 2 | < 4.52 | 135 |
| O=Cc1ccc2c(c1O)C(=O)c1c(O)cccc1C2 | < 5.30 | 4.06 | > 100 | 5.22 |  |
| Cc1cc(O)c2c(c1)Cc1cc(O)cc(O)c1C2=O [EMODIN ANTHRONE] | < 5.30 | 3.9 | 21.4 |  | 114 |
| O=C1c2c(O)cccc2C([C@@H]2O[C@H](CO)[C@@H](O)[C@H](O)[C@H]2O)c2cc(CO)cc(O)c21 (some centres not stated) [ALOIN] | < 5.30 | 1.83 | < 2 | < 4.52 |  |
| O=C1c2c(O)cccc2C(O)c2cccc(O)c21 | < 5.30 | 2.91 | < 2 | < 4.52 |  |
| O=C1c2ccccc2Cc2ccc(O)c(O)c21 | 5.72 | 3.19 | 41.5 | 5.40 |  |
| COC(=O)c1cc(O)c2c(c1)Cc1cccc(O)c1C2=O | 6.15 | 4.54 | > 100 | < 4.52 | 340 |
| O=C1c2cccc(Cl)c2Cc2c(Cl)cccc21 | 5.68 | 5.05 | 3.4 |  |  |
| CN(C)C=C1c2cccc(O)c2C(=O)c2c(O)cccc21 | 5.68 | 3.18 | 16.2 | 4.68 |  |
| COc1cccc2c1Cc1c(OC)cccc1C2=O | < 5.30 | 3.68 | < 2 | 5.10 | 137 |
| COC1c2cccc(O)c2C(=O)c2c(O)cccc21 | 5.96 | 3.96 |  | < 4.52 | 146 |
| O=C(c1ccccc1O)c1ccccc1O [2,2'-DIHYDROXYBENZPHENONE] | < 5.30 | 2.66 | 2.1 | < 4.52 |  |
| O=C1c2ccccc2Cc2c1ccc(O)c2O | < 5.30 | 3.81 | > 100 | 5.40 | 144 |
| N#Cc1ccc2c(c1O)C(=O)c1c(O)cccc1C2 | 5.38 | 3.16 | > 100 | 5.10 |  |
| O=C1c2c(O)cccc2C(SCc2ccccc2)c2cccc(O)c21 |  | 4.87 | > 100 | < 4.52 |  |
| COc1cccc2c1C(=O)c1c(cccc1OC)C2 | < 5.30 | 3.88 |  | < 4.52 | 144 |
| O=C1c2c(O)cccc2C(C2c3cccc(O)c3C(=O)c3c(O)cccc32)c2cccc(O)c21 | 6.22 | 5.01 | < 1 | < 4.52 | 263 |
| O=C1c2c(O)cccc2Cc2cc(CO)cc(O)c21 | 6.15 | 3.37 | 20.1 | 4.52 | 376 |
| O=C1c2cccc(O)c2Cc2c(O)cccc21 | < 5.30 | 2.17 | < 2 | 5.40 | 144 |

| SMILES | pIC50 (HaCaT [1]) | logP [2] | kDPPH [3] [M⁻¹ s⁻¹] | pIC50 [4] | LDH (HaCaT [5]) [mU] |
| --- | --- | --- | --- | --- | --- |
| N=C1c2c(O)cccc2Cc2cccc(O)c21 | 6.30 | 4.72 | 2.7 | < 4.52 | 137 |
| CCC1c2cccc(O)c2C(=O)c2c(O)cccc21 | < 5.30 | 4.37 | < 2 | < 4.52 | 161 |
| c1ccc2c(c1)Cc1ccccc1C2 | < 5.30 | 4.06 |  | < 4.52 |  |
| O=C1c2cccc(O)c2C(=O)c2c(O)cccc21 [DANTHRON] | < 5.30 | 4.16 | < 2 | < 4.52 | 170 |
| Nc1cccc2c1C(=O)c1ccccc1C2 | < 5.30 | 2.45 | 50.5 | 4.55 |  |
| O=C(c1ccccc1)c1cccc2c1C(=O)c1c(O)cccc1C2 | 5.37 | 3.99 | 39.6 | 4.57 |  |
| O=C1c2c(O)cccc2C(Cc2ccccc2)(Cc2ccccc2)c2cccc(O)c21 | < 5.30 | 4.33 | < 2 | < 4.52 | 167 |
| Cc1cc(O)c2c(c1)Cc1cccc(O)c1C2=O | 5.82 | 4.8 | 15.3 | < 4.52 | 211 |
| CC(=O)C1c2cccc(O)c2C(=O)c2c(O)cccc21 | 5.59 | 3.49 | 17.6 | 4.74 | 317 |
| O=C1c2c(O)cccc2C(OCc2ccccc2)c2cccc(O)c21 | 5.42 | 4.25 |  | < 4.52 |  |
| COc1cccc2c1C(=O)c1c(O)cccc1C2 | 5.51 | 3.44 | 4.6 |  | 179 |
| CC(=O)Oc1cccc2c1C(=O)c1c(cccc1OC(C)=O)C2 | 6.15 | 2.4 | 3.6 | 5.05 | 314 |
| CC(C)=CCc1c(C)c(CC=C(C)C)c2c(c1O)C(=O)c1c(O)cc(O)c(CC=C(C)C)c1C2 [HARUNGANOL B] | < 5.30 | 8.01 | 3.1 | < 4.52 |  |
| Cc1ccc2c(c1O)C(=O)c1c(O)cccc1C2 | 5.82 | 4.99 | 17.2 | < 4.52 | 126 |
| O=C(O)c1cc(O)c2c(c1)Cc1cccc(O)c1C2=O | < 5.30 | 2.96 | > 100 | 5.52 |  |
| O=C1c2cccc(OCc3ccccc3)c2Cc2c(OCc3ccccc3)cccc21 | < 5.30 | 5.73 | 3.2 |  |  |
| Oc1cccc(O)c1O [PYROGALLOL] | < 5.30 | 1.19 | > 100 | 5.40 |  |
| CCC(=O)c1ccc2c(c1O)C(=O)c1c(O)cccc1C2 | 5.48 | 4.59 | > 100 |  |  |
